Sampled rows, rich in hits. Any-hit rate of the full collection: about 3%.
UCH37 inh: blocks the human deubiquitinase UCH37 | purified proteasome/UCH37, Ub-AMC cleavage fluorescence | 330,000 compounds, 0.33% hits | Q9Y5K5 | inhibition, % (test concentration not listed);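 active = mean inhibition over replicate wells above about 20%, limit read from the data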;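 note: 0% = compound-free wells with enzyme and 100% = wells lacking proteasome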
Target sequence (Q9Y5K5 whole entry, looked up): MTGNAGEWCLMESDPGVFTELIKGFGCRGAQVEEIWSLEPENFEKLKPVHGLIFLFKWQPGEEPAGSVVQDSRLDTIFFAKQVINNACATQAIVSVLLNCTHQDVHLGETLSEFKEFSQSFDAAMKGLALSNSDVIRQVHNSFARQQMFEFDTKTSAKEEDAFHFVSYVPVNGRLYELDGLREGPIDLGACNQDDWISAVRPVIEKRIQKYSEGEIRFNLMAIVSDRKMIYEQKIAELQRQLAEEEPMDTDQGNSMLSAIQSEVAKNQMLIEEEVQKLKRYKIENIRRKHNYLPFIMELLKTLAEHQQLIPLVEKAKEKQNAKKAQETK
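Reagent: Ub-AMC substrate; assay system: Proteasome-associated human UCH37 deubiquitinase; controls: no-proteasome and no-compound wells; read-out: % inhibition of Ub-AMC cleavage fluorescence; timing: 30 min preincubation with enzyme, 25 min cleavage at room temperature; signal: AMC fluorescence from Ub-AMC cleavage, excitation 355 nm, emission 460 nm; buffer or medium: Tris-HCl pH 7.4 plus ovalbumin, ATP-MgCl2, DTT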
UBC13 inh: inhibitors of human UBC13 polyubiquitin chain formation; P61088; TR-FRET; inhibition, % at 20 µM; 330,000 compounds, 0.47% hits; AID 485273; in the data active = inhibition above about 45%, passing the limit was not always enough
Target sequence (P61088 whole entry, looked up): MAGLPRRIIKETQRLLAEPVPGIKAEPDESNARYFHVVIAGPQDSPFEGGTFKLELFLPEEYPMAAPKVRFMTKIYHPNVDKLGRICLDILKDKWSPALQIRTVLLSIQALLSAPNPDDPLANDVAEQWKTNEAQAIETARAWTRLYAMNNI
MEKK3 PB1 HTS: MEKK3-MEK5 PB1 interaction, increase or decrease. Q99759. bead-based flow cytometry, Alexa488-MEK5 binding to MEKK3; actives lie on both sides; 0 = blocked by unlabeled MEK5, 100 = vehicle. binding response (% of control), % at 10 µM. 290,000 compounds, 1.4% hits;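 active = binding response more than 3 SD above or below the average of its plate-row segment, actives on both sides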;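 note: Alexa488 bead fluorescence after subtracting the streptavidin-only scavenger bead signal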
MEKK2mut PB1 HTS: signal of MEK5 binding to mutant human MEKK2 PB1 domain; percent response, % at 10 µM; 290,000 compounds, 0.35% hits; bead flow cytometry, Alexa488-MEK5 binding to MEKK2 mutant; in the data active = percent response above about 24%, passing the limit was not always enough
MEKK2wt PB1 HTS: raises or lowers MEK5 binding to wildtype human MEKK2 PB1 domain. binding response (% of control), % at 10 µM. AID 1531. Q9Y2U5. bead flow cytometry, Alexa488-MEK5 binding to MEKK2 WT; actives lie on both sides. 290,000 compounds, 1.1% hits; in the data active = binding response below about 67% or above about 130%
Apaf-1 inh: human Apaf-1 inhibition. O14727. reconstituted apoptosome caspase-3 activity, DEVD-Rh110 fluorescence. inhibition, % at 20 µM. 330,000 compounds, 0.71% hits; active = inhibition of at least 40% at 20 µM;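 note: plate controls were DMSO wells for no effect and DEVD-CHO caspase inhibitor wells for full effect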
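detection = Rh110 fluorescence intensity | test system = biochemical Apaf-1 apoptosome reconstitution | also added = cytochrome c and DEVD-Rh110 substrate | schedule = 30 min plus 50 min, RT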
UCH37 reconfirm: UCH37 Ub-AMC cleavage inhibition, confirmed; 480 compounds, 27% hits; Proteasome-bound UCH37, Ub-AMC cleavage fluorescence; shares compounds with UCH37 inh; inhibition, % at 20 µM;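 active = average inhibition over replicates above about 50%, so the earlier screening hit is confirmed, limit read from the data; inactive = the rest, counted as false positives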;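 note: based on cleavage rate fitted by regression over a 30 min kinetic read; 0% = proteasome plus Ub-AMC and 100% = Ub-AMC without proteasome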
* = called active by the depositor; i = inactive; · = not tested or not shown.

SMILES	UCH37 inh	UBC13 inh	MEKK3 PB1 HTS	MEKK2mut PB1 HTS	MEKK2wt PB1 HTS	Apaf-1 inh	UCH37 reconfirm
CN(CCOCCOc1ccc(Cl)cc1Br)Cc1ccccc1	2	3	105	9	116	1	·
O=C1C(Cl)=C(NCCc2ccccc2)C(=O)c2ccccc21	76*	·	·	·	·	·	87*
CNC1=C(N(C(C)=O)c2ccc(Br)cc2)C(=O)c2ccccc2C1=O	51*	·	90	-6	91	·	74*
O=C(/C=C/c1ccccc1)N/C(=C/c1ccccc1)C(=O)N1CCOCC1	45*	-15	105	-1	102	-9	4
Cc1cccc(C)c1NC(=O)COC(=O)c1ccc([N+](=O)[O-])o1	29*	-8	103	-8	91	-1	11
Cc1[nH][nH]c(=O)c1C(c1c(C)[nH][nH]c1=O)c1cn(Cc2ccc(Cl)c(Cl)c2)c2ccccc12	47*	·	100	2	83	·	24
COc1cc([N+](=O)[O-])ccc1-c1ccc(/C=C2\C(=O)ON=C2c2ccccc2)o1	34*	·	·	·	·	·	18
COc1ccc(N2CCN(C(=O)c3ccc4c(=O)n(CCc5ccc(OC)c(OC)c5)c(=O)[nH]c4c3)CC2)cc1	1	12	102	3	99	20	·
Cc1ccc(C(=O)ON=Cc2ccc(N3CCCCC3)c([N+](=O)[O-])c2)cc1	40*	·	·	·	·	·	-2
CCC(=O)NNC(=S)NC(=O)c1ccc(C)cc1	1	1	98	-11	93	-10	·
COc1ccc(CC(=O)NNC(=O)c2cnccn2)cc1	0	4	110	0	105	-7	·
CCn1c(CC(=O)Nc2ccccc2)nnc1SCC(=O)Nc1nncs1	0	4	96	-3	98	-3	·
COc1ccc(Cl)cc1NC(=O)CN(C)C1CCS(=O)(=O)C1 (stereo not given)	-1	16	·	·	·	3	·
CCCCCc1ccc(-c2cn(CN3C(=O)c4ccccc4C3=O)nn2)cc1	5	-19	100	0	112	2	·
O=C(N1CCOCC1)N1CCN(c2ccccn2)CC1	-1	5	98	11	100	-5	·
CC1=CC(=NNC(=S)NCCc2ccccc2)CC(C)(C)C1	0	·	·	·	·	·	·
Cc1cc2ccccc2c(=O)n1CC(=O)NCCC1=CCCCC1	55*	2	87	-13	81	2	67*
O=C(Nc1ccc2c(c1)OCCO2)c1cccc(C(=O)Nc2ccc3c(c2)OCCO3)c1	-21	7	105	8	107	1	·
Clc1ccc(C2=NNC(=NCC3CCCO3)SC2)cc1 (stereo not given)	51*	2	96	8	100	1	4
COc1ccc(NC(=O)Nc2nnc(Cc3ccc(OC)c(OC)c3)s2)cc1	1	-5	108	2	105	-3	·
O=C1NC(=O)C(=Cc2ccccc2[N+](=O)[O-])S1	86*	·	·	·	·	·	99*
Cc1nc2ccccn2c1C(=O)N/N=C/c1ccc2c(c1)OCO2	·	-19	58	-2	90	10	·
Cc1[nH]c2ccc(C(=O)NCCCN3CCCCC3)cc2c1C	4	15	100	11	132	1	·
O=C(COC(=O)c1ccc([N+](=O)[O-])s1)Nc1ccccc1	60*	-3	84	-1	90	24	36
CC1(C)OC(c2ccccc2)=C/C(=C/C=Nc2ccccc2)O1	48*	-4	111	-3	109	4	-18
SMILES	UCH37 inh	UBC13 inh	MEKK3 PB1 HTS	MEKK2mut PB1 HTS	MEKK2wt PB1 HTS	Apaf-1 inh	UCH37 reconfirm
Cc1nn(-c2ccccc2)c(C)c1NC(=O)COC(=O)c1cccc(OC(F)F)c1	3	-8	·	·	·	0	·
CC1(C)C(=O)C2(CCCCC2)C(=O)OC1c1cccc([N+](=O)[O-])c1 (stereo not given)	3	-12	89	0	98	-4	·
O=C1C2C3CCCC3=C3CCCC3C2C(=O)N1c1ccc(F)cc1 (stereo not given)	32*	5	105	8	108	11	53*
Cc1cc(=O)oc2cc(OCCCC[n+]3ccccc3)ccc12	-49	-1	93	-7	96	-4	·
CCSC1=C(C#N)C2(CCCC2)C(C#N)=C(N)N1	43*	18	109	11	101	8	13
CCOC(=O)/C=C(\C)Sc1cc(O)c2ccccc2c1O	81*	·	97	1	91	·	82*
NS(=O)(=O)c1ccc(N=Nc2c[nH]c(=O)c(O)c2)cc1	33*	-330	94	-6	92	74*	40
S=c1[nH]nc(COc2ccc3ccccc3c2)o1	3	8	92	4	104	-3	·
NC1=CC(=O)C(=O)c2ccccc21	44*	·	·	·	·	·	58*
O=C1Cc2ccccc2C(=O)N1Cc1cccc(Cl)c1	34*	·	98	-1	96	·	17
CCCC(C)c1nnc(NC(=O)c2cc(C(=O)OC)cc([N+](=O)[O-])c2)s1 (stereo not given)	7	5	99	2	101	11	·
COc1cccc(NC2=C(Cl)C(=O)OC2OC(=O)c2ccco2)c1 (stereo not given)	37*	2	100	-5	91	0	5
Cc1ccc(NC2=CC(=O)C(=O)c3ccccc32)c(C)c1	36*	-172	·	·	·	87*	5
CN(C)c1ccc(/C=C/c2ccc3ccccc3[n+]2C)cc1	25*	i	97	27	2.0*	18	30
CC(C)N(CCO)C(=O)CCc1nnc(CCCc2ccccc2)o1	2	-2	97	-2	98	0	·
CCOC(=O)N1CCN(C(=O)CSC2=NS(=O)(=O)c3cc(F)ccc3N2)CC1	0	2	·	·	·	1	·
COC(=O)C1=C(C(=O)OC)[C@@H]2N(C)c3ccccc3[C@@]23C[C@@H](C(=O)OC)N(C(=O)CC(C)C)C3=N1	42*	7	107	7	93	18	2
O=C(CSC(=S)N1CCCCC1)c1ccccc1	39*	5	101	-8	102	5	12
COc1ccc(CCNC(=O)CCC(=O)NC2CCCC(C)C2C)cc1OC (stereo not given)	1	-9	107	4	109	15	·
COc1ccc(NC(=O)c2ccc(-c3ccc([N+](=O)[O-])cc3)o2)cc1OC	7	-6	116	0	105	4	·
CC1=C(C(=O)OCc2ccccc2)C(c2ccccc2Cl)NC(=O)N1CCCC(=O)O (stereo not given)	41*	-1	100	-5	90	-5	9
